NPY-Y2 PAM-ag: NPY-Y2 potentiators or agonists, primary screen, cell-based | Neuropeptide Y receptor type 2 (Homo sapiens), P49146 | cells expressing NPY-Y2, potentiator/agonist read-out | activation, % at 3.6 µM | 0.45% of 220,000 active | AID 1359, 2008; in the data active = activation above about 27%;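 also: cells stimulated with NPY near EC25 plus isoproterenol at EC100; 0% = vehicle plus submaximal agonist and 100% = vehicle plus saturating agonist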
Target sequence (P49146 whole entry, looked up): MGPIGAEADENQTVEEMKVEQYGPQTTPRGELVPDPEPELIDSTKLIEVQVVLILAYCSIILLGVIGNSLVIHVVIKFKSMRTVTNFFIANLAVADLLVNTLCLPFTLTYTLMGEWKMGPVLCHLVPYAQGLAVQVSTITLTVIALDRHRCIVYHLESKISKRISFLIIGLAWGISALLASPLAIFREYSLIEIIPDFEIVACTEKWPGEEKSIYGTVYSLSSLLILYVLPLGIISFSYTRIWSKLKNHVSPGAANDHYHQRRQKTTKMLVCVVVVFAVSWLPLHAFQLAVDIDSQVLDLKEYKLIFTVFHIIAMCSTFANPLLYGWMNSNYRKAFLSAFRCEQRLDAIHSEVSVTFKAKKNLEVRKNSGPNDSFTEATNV
Wee1 stabilizer: Wee1 degradation inhibitors, primary screen, cell-based, HeLa, Wee1K328M-luciferase, luminescence; Wee1-like protein kinase (Homo sapiens), P30291; HeLa Luc-Wee1K328M stability; 100% = proteasome inhibitor MG132 effect; reporter increase, % at 5 µM; 1.2% of 220,000 active;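 active = activation above the mean of all tested compounds plus 3 SD, set per screening run, cut at about 8.8% in these data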;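 also: cells exposed to compound for 20 h before luminescence read; 0% = DMSO alone and 100% = MG132 at 30 µM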
Hsp70 activator: Hsp70 transcriptional activators, primary screen, cell-based, HeLa, Hsp70 promoter luciferase, luminescence, 10 µM; HeLa Hsp70 promoter luciferase reporter; scaled: vehicle 0, proteasome-inhibitor control 100%; activation, % at 10 µM; 0.04% of 200,000 active; AID 1203, 2008;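 active = activation above the mean across all tested compounds plus 3 SD, cutoff set per campaign, cut at about 5.5% in these data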;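 also: 100% = MG132 at 30 µM as the positive control and 0% = DMSO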
NPY1 pot ag: NPY-Y1 receptor potentiators or agonists, primary screen, cell-based; NPY-Y1 expressing cells, potentiator/agonist activation; 0.37% of 220,000 active; activation, % at 3.6 µM; AID 1304, 2008; Neuropeptide Y receptor type 1 (Homo sapiens), P25929; in the data active = activation above about 33%, passing the limit was not always enough;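 also: cells stimulated with NPY at EC10 then isoproterenol at EC100; 0% = low agonist plus stimulus and 100% = saturating agonist plus stimulus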
Target sequence (P25929 whole entry, looked up): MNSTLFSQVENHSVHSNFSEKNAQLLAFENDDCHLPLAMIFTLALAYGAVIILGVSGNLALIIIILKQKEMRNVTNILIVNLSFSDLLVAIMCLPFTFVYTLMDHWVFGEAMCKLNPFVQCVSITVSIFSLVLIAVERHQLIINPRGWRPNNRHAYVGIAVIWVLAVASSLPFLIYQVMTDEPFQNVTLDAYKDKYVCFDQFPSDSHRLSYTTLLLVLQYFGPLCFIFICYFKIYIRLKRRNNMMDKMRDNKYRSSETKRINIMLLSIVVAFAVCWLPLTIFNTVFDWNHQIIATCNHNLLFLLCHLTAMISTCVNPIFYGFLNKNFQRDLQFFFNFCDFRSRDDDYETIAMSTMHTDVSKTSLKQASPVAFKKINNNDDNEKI
NPY-Y1 antag: NPY-Y1 receptor antagonists, primary screen, cell-based; inhibition, % at 3.6 µM; 1% of 200,000 active; Neuropeptide Y receptor type 1 (Homo sapiens), P25929; AID 1040, 2008; HEK293-CNG Y1 cells, membrane potential fluorescence; NPY at EC95, then isoproterenol;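 active = inhibition above the campaign mean inhibition of all tested compounds plus 3 SD, cut at about 20% in these data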;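 also: 0% = DMSO wells given NPY plus isoproterenol and 100% = isoproterenol alone without NPY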
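Benchmarks – high control isoproterenol alone, low control NPY with isoproterenol · Material – HEK293 Y1/CNG channel cell line · Times – dye 3 h, compound 60 min room temperature, stimulation 45 min · Probe or stimulus – NPY (25 nM), isoproterenol (1 µM), Ro 20-1724 (25 µM) · Evaluation – % inhibition of NPY effect · Signal – fluorescence, membrane potential probe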
NPY-Y2 antag: NPY-Y2 receptor antagonists, primary screen, cell-based. NPY-Y2 expressing cells, antagonist mode. 0.99% of 140,000 active. inhibition, % at 2.7 µM. AID 793, 2007; in the data active = inhibition above about 17%;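 also: 0% = vehicle with agonist challenge and 100% = reference antagonist with challenge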
Starred values were filed as active, the others as inactive. Most compounds without a hit are left out; they make up all but 3% or so of the library.

How did CCCCCC(=O)Nc1c(-c2ccc(OC)cc2)c(=O)c2ccccc2n1C do in these assays?
NPY-Y2 PAM-ag: -4.4; Wee1 stabilizer: 9.9*; Hsp70 activator: -0.4; NPY1 pot ag: -8.6; NPY-Y1 antag: -3.8; NPY-Y2 antag: 2.7

What do the screens show for `CCC(C(=O)NC1CCCCC1)N(Cc1cccs1)C(=O)c1snc(C(N)=O)c1N` (stereo not given)?
NPY-Y2 PAM-ag: -6.8; Wee1 stabilizer: 9.8*; Hsp70 activator: -0.1; NPY1 pot ag: 1.0; NPY-Y1 antag: 10.4

What do the screens show for `N=c1c2c(-c3ccccc3)c(-c3ccccc3)n(Cc3ccccc3)c2ncn1CCO`?
NPY-Y2 PAM-ag: -24.9; Wee1 stabilizer: 1.8; Hsp70 activator: -0.1; NPY1 pot ag: -99.8; NPY-Y1 antag: 61.2*; NPY-Y2 antag: 63.2*

What do the screens show for `COc1cccc(CN(Cc2ccco2)C(c2ccc(F)cc2)c2nnnn2C(C)(C)C)c1` (stereo not given)?
NPY-Y2 PAM-ag: 0.6; Wee1 stabilizer: -1.4; Hsp70 activator: 0.0; NPY1 pot ag: 7.1; NPY-Y1 antag: 31.1*; NPY-Y2 antag: 21.6*

What do the screens show for `NC(=O)NC(CC(=O)NCCCc1ccccc1)c1ccc(Cl)cc1` (stereo not given)?
NPY-Y2 PAM-ag: 18.1; Wee1 stabilizer: 0.2; NPY1 pot ag: 1.6

How did Cc1cccn2c(CNCCCn3ncc4ccccc43)c(C(=O)N3CCCCC3)nc12 do in these assays?
NPY-Y2 PAM-ag: -5.4; Wee1 stabilizer: 10.4*; Hsp70 activator: -0.3; NPY1 pot ag: -0.5; NPY-Y1 antag: 1.4

Results for CC(C)C(=O)NNc1ccc(C(F)(F)F)cn1 ?
NPY-Y2 PAM-ag: -7.2; Wee1 stabilizer: -2.1; NPY1 pot ag: 15.8

Results for Cc1ccc(Nc2ncc3c(n2)CC(C)(C)CC3=O)cc1 ?
NPY-Y2 PAM-ag: -3.6; Wee1 stabilizer: 5.5; Hsp70 activator: 0.5; NPY1 pot ag: 7.8; NPY-Y1 antag: -1.9

What do the screens show for `O=[N+]([O-])c1cccc(-n2cccc2/C=N/Nc2nc(N3CCCCC3)nc(N3CCCCC3)n2)c1`?
NPY-Y2 PAM-ag: 0.8; Wee1 stabilizer: -0.5; Hsp70 activator: -0.5; NPY1 pot ag: 20.1; NPY-Y1 antag: -3.9

Results for COc1ccc(/C=N/NC(=O)CN2CCCc3ccccc32)c(OC)c1 ?
NPY-Y2 PAM-ag: 26.2; Wee1 stabilizer: -1.5; NPY1 pot ag: 27.4

What do the screens show for `COc1ccc(C(=O)c2coc3ccc(O)c(CN4CCCCC4)c23)cc1`?
NPY-Y2 PAM-ag: -34.2; Wee1 stabilizer: -3.7; Hsp70 activator: -0.5; NPY1 pot ag: -87.3; NPY-Y1 antag: 20.4*; NPY-Y2 antag: 25.0*

Results for O=C(C(=O)N1CCN(c2ccccc2)CC1)c1c[nH]c2ccccc12 ?
NPY-Y2 PAM-ag: 6.1; Wee1 stabilizer: 10.8*; Hsp70 activator: -0.2; NPY1 pot ag: -7.0; NPY-Y1 antag: -8.9

Results for COc1ccc(CCNC(=O)Cn2c([N+](=O)[O-])cnc2C)cc1OC ?
NPY-Y2 PAM-ag: -3.4; Wee1 stabilizer: 10.8*; Hsp70 activator: -0.2; NPY1 pot ag: 3.3; NPY-Y1 antag: 10.5

Results for N=c1c2c(-c3ccccc3)c(-c3ccccc3)oc2ncn1CCN1CCOCC1 ?
NPY-Y2 PAM-ag: 0.0; Wee1 stabilizer: 0.8; Hsp70 activator: -0.1; NPY1 pot ag: -2.8; NPY-Y1 antag: 5.8; NPY-Y2 antag: 1.7

What do the screens show for `CCOC(=O)C1=C(C)N(C)C(C)=C(C(=O)OCC)C1c1ccc(Cl)cc1`?
NPY-Y2 PAM-ag: -1.1; Wee1 stabilizer: 1.7; Hsp70 activator: -0.3; NPY1 pot ag: -28.9; NPY-Y1 antag: 12.6; NPY-Y2 antag: 9.1

Results for NCCCCCC(=O)N/N=C/c1coc2ccccc2c1=O ?
NPY-Y2 PAM-ag: -6.8; Wee1 stabilizer: 2.6; NPY1 pot ag: 2.0

How did COc1ccccc1N1CCN(C(=O)/C=C/c2ccc(C)cc2)CC1 do in these assays?
NPY-Y2 PAM-ag: -0.4; Wee1 stabilizer: -3.3; Hsp70 activator: 0.1; NPY1 pot ag: 2.7; NPY-Y1 antag: 6.5; NPY-Y2 antag: 5.4

Results for OCCCNC(=S)Nc1ccc(Br)cc1Cl ?
NPY-Y2 PAM-ag: 5.0; Wee1 stabilizer: 8.9*; NPY1 pot ag: 17.8

Results for CC(C)NC(=O)COC(=O)CNC(=O)c1cc(Cl)cc([N+](=O)[O-])c1 ?
NPY-Y2 PAM-ag: -7.2; Wee1 stabilizer: 4.0; Hsp70 activator: -0.3; NPY1 pot ag: -1.9; NPY-Y1 antag: 2.3; NPY-Y2 antag: 4.5

Results for Cc1ccc(-c2cc(Cc3ccc(N(C)C)cc3)c(=O)[nH]n2)cc1 ?
NPY-Y2 PAM-ag: -6.6; Wee1 stabilizer: 1.6; NPY1 pot ag: -17.8

How did Cc1ccn(CC(C)C(=O)O)n1 (stereo not given) do in these assays?
NPY-Y2 PAM-ag: -6.5; Wee1 stabilizer: 9.6*; Hsp70 activator: 0.0; NPY1 pot ag: -0.8; NPY-Y1 antag: 3.3

Results for O=C(Nc1nnc(COc2ccc(Cl)cc2)s1)c1ccco1 ?
NPY-Y2 PAM-ag: 7.4; Wee1 stabilizer: 9.8*; Hsp70 activator: -0.3; NPY1 pot ag: 6.6; NPY-Y1 antag: 9.1

Results for COc1c(Cl)cc(Cl)cc1CNCCNCC(C)O (stereo not given) ?
NPY-Y2 PAM-ag: -13.4; Wee1 stabilizer: -2.6; Hsp70 activator: -0.5; NPY1 pot ag: 0.7; NPY-Y1 antag: 1.3; NPY-Y2 antag: 4.5

What do the screens show for `Cc1ccn2cc(C(=O)Nc3nnc(C)s3)nc2c1`?
NPY-Y2 PAM-ag: -3.5; Wee1 stabilizer: 8.9*; Hsp70 activator: -0.1; NPY1 pot ag: 10.8; NPY-Y1 antag: -1.3; NPY-Y2 antag: 1.6

What do the screens show for `COc1cc(NC(=O)CN(c2ccc(C)cc2)S(=O)(=O)c2c(C)nn(C)c2C)cc(OC)c1`?
NPY-Y2 PAM-ag: 1.1; Wee1 stabilizer: -0.5; Hsp70 activator: 0.2; NPY1 pot ag: 6.0; NPY-Y1 antag: -2.5; NPY-Y2 antag: 0.8

How did Cn1cccc1/C=C1\SC(=Nc2cccc(O)c2)NC1=O do in these assays?
NPY-Y2 PAM-ag: -10.2; Wee1 stabilizer: 1.1; NPY1 pot ag: 24.8
